According to the M2OR odorant receptor database:

Columns and labels:
Settings in all cases: stereoisomer not certain
UniProt A2ATE5 = target: T1, UniProt A2ATE5
T1 sequence (whole entry): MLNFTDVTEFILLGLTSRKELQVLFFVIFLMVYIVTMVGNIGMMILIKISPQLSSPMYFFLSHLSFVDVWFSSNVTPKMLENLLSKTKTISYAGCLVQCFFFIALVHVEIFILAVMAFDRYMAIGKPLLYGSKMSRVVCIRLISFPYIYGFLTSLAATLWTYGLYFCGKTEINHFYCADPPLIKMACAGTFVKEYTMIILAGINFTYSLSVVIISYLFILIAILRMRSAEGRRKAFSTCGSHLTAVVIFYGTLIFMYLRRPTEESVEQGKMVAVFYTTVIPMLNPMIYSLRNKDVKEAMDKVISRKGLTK
Method in brief: (§1)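 Each entry records the cell line, G-protein, co-transfected protein and tags used. Methods varied with the source, often transient luciferase assays in mammalian cell lines. A receptor–molecule pair is called responsive (active) if the original authors judged its signal statistically different from baseline and non-responsive (inactive) otherwise.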

UniProt A2AVB0 = target: T2, UniProt A2AVB0
T2 sequence (whole entry): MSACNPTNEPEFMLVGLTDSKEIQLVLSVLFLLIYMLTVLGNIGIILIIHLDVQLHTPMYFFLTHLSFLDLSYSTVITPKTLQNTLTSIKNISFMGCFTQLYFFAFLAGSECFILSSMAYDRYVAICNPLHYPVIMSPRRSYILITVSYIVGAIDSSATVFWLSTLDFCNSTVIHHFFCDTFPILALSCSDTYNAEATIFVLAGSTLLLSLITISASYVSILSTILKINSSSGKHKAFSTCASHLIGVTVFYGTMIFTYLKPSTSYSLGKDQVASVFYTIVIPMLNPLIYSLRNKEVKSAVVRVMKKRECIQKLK
Method in brief: as §1

UniProt A2AVB5 = target: T3, UniProt A2AVB5
T3 sequence (whole entry): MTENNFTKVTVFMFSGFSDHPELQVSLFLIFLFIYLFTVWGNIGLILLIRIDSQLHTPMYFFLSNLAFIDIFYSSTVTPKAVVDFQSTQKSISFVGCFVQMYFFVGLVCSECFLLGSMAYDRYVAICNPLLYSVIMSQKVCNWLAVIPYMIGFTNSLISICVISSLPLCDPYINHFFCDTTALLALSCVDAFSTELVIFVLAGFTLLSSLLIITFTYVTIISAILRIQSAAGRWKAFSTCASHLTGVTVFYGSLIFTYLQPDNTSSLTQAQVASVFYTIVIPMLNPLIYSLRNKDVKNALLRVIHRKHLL
Method in brief: as §1

UniProt B2RVX8 = target: T4, UniProt B2RVX8
T4 sequence (whole entry): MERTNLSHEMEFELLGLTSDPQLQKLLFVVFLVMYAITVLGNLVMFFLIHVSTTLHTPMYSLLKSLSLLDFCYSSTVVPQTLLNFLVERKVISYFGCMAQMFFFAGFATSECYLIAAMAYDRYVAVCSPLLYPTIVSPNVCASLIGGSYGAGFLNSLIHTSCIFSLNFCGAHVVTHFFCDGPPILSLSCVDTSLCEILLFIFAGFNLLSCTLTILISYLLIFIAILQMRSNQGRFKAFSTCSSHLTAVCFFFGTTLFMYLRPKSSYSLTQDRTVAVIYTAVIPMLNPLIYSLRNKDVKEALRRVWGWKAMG
Method in brief: as §1

UniProt E9PVX1 = target: T5, UniProt E9PVX1
T5 sequence (whole entry): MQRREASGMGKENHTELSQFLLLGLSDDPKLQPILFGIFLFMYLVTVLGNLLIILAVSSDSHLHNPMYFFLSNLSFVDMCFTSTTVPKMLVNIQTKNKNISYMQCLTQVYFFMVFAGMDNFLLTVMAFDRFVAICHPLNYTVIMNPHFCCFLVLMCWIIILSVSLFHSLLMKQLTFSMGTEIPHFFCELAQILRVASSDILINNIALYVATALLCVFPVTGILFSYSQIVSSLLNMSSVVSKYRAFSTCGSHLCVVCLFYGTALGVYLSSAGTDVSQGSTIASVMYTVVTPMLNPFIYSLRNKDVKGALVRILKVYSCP
Method in brief: as §1

UniProt E9PX47 = target: T6, UniProt E9PX47
T6 sequence (whole entry): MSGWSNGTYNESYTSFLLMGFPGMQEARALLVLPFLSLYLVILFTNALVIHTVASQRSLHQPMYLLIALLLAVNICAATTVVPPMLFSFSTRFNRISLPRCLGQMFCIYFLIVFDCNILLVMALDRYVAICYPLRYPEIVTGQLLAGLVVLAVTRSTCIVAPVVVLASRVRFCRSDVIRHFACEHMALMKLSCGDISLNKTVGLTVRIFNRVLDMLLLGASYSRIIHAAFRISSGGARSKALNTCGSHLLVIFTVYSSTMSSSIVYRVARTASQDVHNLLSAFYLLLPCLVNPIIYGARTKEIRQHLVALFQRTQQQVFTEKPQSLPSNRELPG
Method in brief: as §1

UniProt E9PXN3 = target: T7, UniProt E9PXN3
T7 sequence (whole entry): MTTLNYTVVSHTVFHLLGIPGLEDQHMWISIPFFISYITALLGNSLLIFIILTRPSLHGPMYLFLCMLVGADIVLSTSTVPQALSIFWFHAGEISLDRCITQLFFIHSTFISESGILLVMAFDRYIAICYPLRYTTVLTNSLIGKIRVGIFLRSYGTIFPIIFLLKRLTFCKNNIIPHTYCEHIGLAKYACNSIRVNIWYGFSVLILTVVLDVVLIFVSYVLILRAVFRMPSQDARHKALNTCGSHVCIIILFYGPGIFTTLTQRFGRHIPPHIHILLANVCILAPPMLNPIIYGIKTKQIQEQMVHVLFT
Method in brief: as §1

UniProt E9PZ66 = target: T8, UniProt E9PZ66
T8 sequence (whole entry): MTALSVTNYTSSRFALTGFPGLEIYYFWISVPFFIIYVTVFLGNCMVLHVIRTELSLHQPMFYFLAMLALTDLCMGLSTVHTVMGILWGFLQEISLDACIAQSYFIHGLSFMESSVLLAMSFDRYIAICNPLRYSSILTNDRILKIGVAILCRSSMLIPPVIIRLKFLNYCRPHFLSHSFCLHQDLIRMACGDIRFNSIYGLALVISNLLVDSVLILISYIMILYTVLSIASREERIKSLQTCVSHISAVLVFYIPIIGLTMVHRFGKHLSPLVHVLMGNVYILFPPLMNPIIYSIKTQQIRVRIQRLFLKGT
Method in brief: as §1

UniProt E9Q4X7 = target: T9, UniProt E9Q4X7
T9 sequence (whole entry): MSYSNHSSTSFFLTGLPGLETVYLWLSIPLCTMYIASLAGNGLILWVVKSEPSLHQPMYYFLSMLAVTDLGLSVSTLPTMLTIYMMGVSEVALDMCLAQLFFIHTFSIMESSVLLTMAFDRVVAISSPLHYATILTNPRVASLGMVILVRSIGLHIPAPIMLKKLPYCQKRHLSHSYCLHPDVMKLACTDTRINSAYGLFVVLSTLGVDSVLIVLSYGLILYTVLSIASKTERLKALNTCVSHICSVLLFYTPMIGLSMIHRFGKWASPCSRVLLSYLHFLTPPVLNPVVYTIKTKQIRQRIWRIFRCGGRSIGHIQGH
Method in brief: as §1

UniProt E9Q546 = target: T10, UniProt E9Q546
T10 sequence (whole entry): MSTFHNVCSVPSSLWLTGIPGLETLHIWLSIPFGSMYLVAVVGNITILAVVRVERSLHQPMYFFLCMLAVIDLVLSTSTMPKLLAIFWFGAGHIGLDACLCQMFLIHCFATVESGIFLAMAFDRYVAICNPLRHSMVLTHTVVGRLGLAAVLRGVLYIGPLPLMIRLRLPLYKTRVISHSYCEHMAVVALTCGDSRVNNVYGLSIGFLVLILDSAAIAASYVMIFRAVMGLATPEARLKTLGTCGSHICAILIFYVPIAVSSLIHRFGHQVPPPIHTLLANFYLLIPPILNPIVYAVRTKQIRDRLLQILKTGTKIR
Method in brief: as §1

UniProt E9Q6Z7 = target: T11, UniProt E9Q6Z7
T11 sequence (whole entry): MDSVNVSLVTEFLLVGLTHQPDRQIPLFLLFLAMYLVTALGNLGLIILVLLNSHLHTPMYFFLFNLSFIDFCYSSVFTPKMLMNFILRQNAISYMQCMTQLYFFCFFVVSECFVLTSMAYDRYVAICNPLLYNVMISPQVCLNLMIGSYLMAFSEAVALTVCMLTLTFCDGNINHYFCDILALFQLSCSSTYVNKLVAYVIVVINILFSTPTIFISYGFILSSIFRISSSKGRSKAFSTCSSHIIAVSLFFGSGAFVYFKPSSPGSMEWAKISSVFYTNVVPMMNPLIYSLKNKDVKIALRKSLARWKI
Method in brief: as §1

UniProt K7N609 = target: T12, UniProt K7N609
T12 sequence (whole entry): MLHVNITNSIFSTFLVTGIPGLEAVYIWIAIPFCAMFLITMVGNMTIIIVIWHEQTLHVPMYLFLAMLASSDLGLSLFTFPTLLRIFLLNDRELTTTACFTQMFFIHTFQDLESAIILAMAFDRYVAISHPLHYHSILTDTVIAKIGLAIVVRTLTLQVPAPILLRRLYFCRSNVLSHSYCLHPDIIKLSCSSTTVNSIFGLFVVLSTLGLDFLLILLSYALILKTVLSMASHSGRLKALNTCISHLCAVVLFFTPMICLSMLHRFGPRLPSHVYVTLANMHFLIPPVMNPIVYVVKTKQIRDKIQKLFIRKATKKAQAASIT
Method in brief: as §1

UniProt E1BM68 = target: T13, UniProt E1BM68
T13 sequence (whole entry): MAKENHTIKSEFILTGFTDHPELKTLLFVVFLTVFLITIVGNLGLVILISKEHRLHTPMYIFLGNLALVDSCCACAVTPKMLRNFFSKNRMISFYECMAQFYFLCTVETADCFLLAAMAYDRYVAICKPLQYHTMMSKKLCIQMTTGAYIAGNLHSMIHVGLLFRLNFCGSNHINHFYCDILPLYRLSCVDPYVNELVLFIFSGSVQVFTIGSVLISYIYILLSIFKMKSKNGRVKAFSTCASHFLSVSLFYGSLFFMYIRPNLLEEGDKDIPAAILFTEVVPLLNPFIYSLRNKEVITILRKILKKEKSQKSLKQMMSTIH
Method in brief: as §1

UniProt E9QAT7 = target: T14, UniProt E9QAT7
T14 sequence (whole entry): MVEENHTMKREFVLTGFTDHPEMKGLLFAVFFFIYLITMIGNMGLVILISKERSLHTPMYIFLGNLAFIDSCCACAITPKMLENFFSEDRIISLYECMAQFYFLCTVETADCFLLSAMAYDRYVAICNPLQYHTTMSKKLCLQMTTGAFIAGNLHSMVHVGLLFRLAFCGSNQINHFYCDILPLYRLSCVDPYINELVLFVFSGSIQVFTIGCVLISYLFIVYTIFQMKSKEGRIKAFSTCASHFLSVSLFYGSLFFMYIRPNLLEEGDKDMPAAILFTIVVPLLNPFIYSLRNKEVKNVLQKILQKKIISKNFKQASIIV
Method in brief: as §1

Structure (SMILES)	odorant receptor agonist call (UniProt A2ATE5)	odorant receptor agonist call (UniProt A2AVB0)	odorant receptor agonist call (UniProt A2AVB5)	odorant receptor agonist call (UniProt B2RVX8)	odorant receptor agonist call (UniProt E9PVX1)	odorant receptor agonist call (UniProt E9PX47)	odorant receptor agonist call (UniProt E9PXN3)	odorant receptor agonist call (UniProt E9PZ66)	odorant receptor agonist call (UniProt E9Q4X7)	odorant receptor agonist call (UniProt E9Q546)	odorant receptor agonist call (UniProt E9Q6Z7)	odorant receptor agonist call (UniProt K7N609)	odorant receptor agonist call (UniProt E1BM68)	odorant receptor agonist call (UniProt E9QAT7)
CCCCCCCO	inactive	inactive	inactive	inactive	inactive	inactive	inactive	inactive	inactive	inactive	inactive	inactive	–	–
CCCCCCCCCS	inactive	inactive	inactive	inactive	inactive	–	–	inactive	inactive	inactive	inactive	inactive	–	–
CCCCCCCCO	inactive	inactive	inactive	inactive	inactive	inactive	inactive	inactive	inactive	inactive	inactive	inactive	–	–
c1ccccc1	inactive	inactive	inactive	inactive	inactive	–	–	inactive	inactive	inactive	inactive	inactive	–	–
CCCCC(=O)CC	inactive	inactive	inactive	inactive	inactive	–	–	inactive	inactive	inactive	inactive	inactive	–	–
CCCCCC1=C(C)CCC1=O	inactive	inactive	inactive	active	inactive	–	–	inactive	inactive	inactive	inactive	inactive	–	–
CC(C)=CCCC(C)=CCO	inactive	inactive	inactive	inactive	inactive	–	–	inactive	inactive	inactive	inactive	inactive	–	–
CCC(=O)C(=O)CC	inactive	inactive	inactive	inactive	inactive	–	–	inactive	inactive	inactive	inactive	inactive	–	–
COc1cnccn1	inactive	inactive	–	–	inactive	–	–	inactive	inactive	inactive	inactive	–	active	inactive
CC(CC=O)CCCC(C)(C)O (stereo not drawn)	inactive	inactive	–	–	inactive	–	–	inactive	inactive	inactive	inactive	–	–	–
CC1CCC(C(C)C)C(=O)C1 (stereo not drawn)	inactive	inactive	–	–	inactive	–	–	inactive	inactive	inactive	inactive	–	–	–
CC1(C)CC(=O)CC(=O)C1	inactive	inactive	–	–	inactive	–	–	inactive	inactive	inactive	inactive	–	–	–
CCCCC=O	inactive	inactive	–	–	inactive	inactive	inactive	inactive	inactive	inactive	inactive	–	–	–
CCCCCC(=O)CC	inactive	inactive	inactive	inactive	inactive	–	–	inactive	inactive	inactive	inactive	inactive	–	–
